The record followed here is ChEMBL document CHEMBL4177753, “Structural Modification of Natural Product Ganomycin I Leading to Discovery of a α-Glucosidase and HMG-CoA Reductase Dual Inhibitor Improving Obesity and Metabolic Dysfunction in Vivo” (J Med Chem, 2018).

Assay [1] concerns the target T1, 3-hydroxy-3-methylglutaryl-coenzyme A reductase (Sus scrofa, UniProt Q1W675).
T1 sequence (Q1W675 whole entry): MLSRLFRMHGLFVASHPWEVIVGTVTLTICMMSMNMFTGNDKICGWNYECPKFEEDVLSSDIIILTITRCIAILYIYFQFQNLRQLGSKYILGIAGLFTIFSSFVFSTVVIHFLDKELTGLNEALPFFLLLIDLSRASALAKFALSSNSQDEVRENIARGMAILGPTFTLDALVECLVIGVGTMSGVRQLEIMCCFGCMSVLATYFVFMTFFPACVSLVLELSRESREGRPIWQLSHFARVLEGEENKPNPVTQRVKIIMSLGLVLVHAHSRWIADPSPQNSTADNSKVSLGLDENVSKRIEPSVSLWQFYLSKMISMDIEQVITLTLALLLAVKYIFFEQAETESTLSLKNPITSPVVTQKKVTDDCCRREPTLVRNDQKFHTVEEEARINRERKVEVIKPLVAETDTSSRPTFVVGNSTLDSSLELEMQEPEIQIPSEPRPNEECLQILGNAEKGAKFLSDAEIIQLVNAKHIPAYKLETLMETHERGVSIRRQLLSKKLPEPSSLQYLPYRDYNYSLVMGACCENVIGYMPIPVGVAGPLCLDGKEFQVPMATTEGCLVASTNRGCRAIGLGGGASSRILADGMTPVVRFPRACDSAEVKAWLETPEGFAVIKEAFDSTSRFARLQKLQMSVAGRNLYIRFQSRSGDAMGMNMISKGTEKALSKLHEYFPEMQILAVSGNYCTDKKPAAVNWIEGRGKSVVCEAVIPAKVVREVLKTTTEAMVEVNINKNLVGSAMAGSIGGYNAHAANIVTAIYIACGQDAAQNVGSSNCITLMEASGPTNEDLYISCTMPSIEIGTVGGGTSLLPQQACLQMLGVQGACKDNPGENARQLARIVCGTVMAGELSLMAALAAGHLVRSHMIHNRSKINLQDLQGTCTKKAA
The assay is described as follows: (§1) Inhibition of pig liver microsomal HMG-CoA reductase by colorimetric method. The method, boiled down: (§2)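 Pig liver microsomal HMG-CoA reductase; compounds tested at several concentrations, each in triplicate; control uses phosphate buffer instead of compound, blank uses buffer instead of enzyme. Absorbance read at 405 nm; % inhibition from blank-corrected OD of test versus control; IC50 fitted from the inhibition-concentration series.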

A short description of assay [2]: Inhibition of rat small intestinal mucosal alpha-glucosidase using p-nitrophenyl-alpha-D-glucopyranoside as substrate after 40 mins by colorimetric method. In outline:
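Rat small intestinal mucosal α-glucosidase; several compound concentrations, each run three times in parallel; phosphate-buffer control replaces compound, blank replaces enzyme. Absorbance at 405 nm; % inhibition = blank-corrected OD of test versus control; IC50 derived from the concentration gradient.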

In assay [3] the target is T2, 3-hydroxy-3-methylglutaryl-coenzyme A reductase (Sus scrofa) (UniProt Q1W675).
T2 sequence (whole entry): T1 sequence (Q1W675 whole entry)
The assay is described as §1. In outline:
as §2

A short description of assay [4]: Inhibition of rat small intestinal mucosal alpha-glucosidase using p-nitrophenyl-alpha-D-glucopyranoside as substrate by HPLC method. The method, boiled down:
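Rat intestinal α-glucosidase; after incubation the product 4-nitrophenol is quantified at once by HPLC (gradient from 20% acetonitrile in water with 0.1‰ TFA to 100% acetonitrile over 10 min). Each concentration run 3 times in parallel; % inhibition from peak areas versus control minus control blank; IC50 from the concentration series.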

Assay [5] concerns Mus musculus. In words: Antiobesity activity in C57BL/6J DIO mouse assessed as reduction in LEE index at 3 mg/kg administered daily via oral gavage for 5 weeks. It counts as functional, organism-based. The method, boiled down:
(§3)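 Male C57BL/6J mice on high-fat diet, n = 8 per group, grouped by blood glucose and body weight. Daily oral gavage at 0.3, 1.0 or 3.0 mg/kg in soybean vehicle for 5 weeks. Vehicle groups were on normal diet and on high-fat diet.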

Assay [6] deals with Mus musculus. In words: Antiobesity activity in C57BL/6J DIO mouse assessed as reduction in cumulative food intake at 3 mg/kg administered daily via oral gavage for 5 weeks. The class given is functional, organism-based. The method, boiled down: as §3
In assay [7] the test system is Mus musculus. The assay is described as follows: Antiobesity activity in C57BL/6J DIO mouse assessed as reduction in weight gain at 3 mg/kg administered daily via oral gavage for 5 weeks relative to vehicle-treated control. It counts as functional. In outline: as §3

Activity calls are given as the source filed them. No cut-off for these calls is given here.

As usually defined, the IC50 is the midpoint of a concentration-inhibition curve. A lower IC50 goes with inhibition by little substance. `CC(C)c1c(C(=O)Nc2ccccc2)c(-c2ccccc2)c(-c2ccc(F)cc2)n1CC[C@@H](O)C[C@@H](O)CC(=O)O` [ATORVASTATIN] displayed a concentration for half-maximal inhibition (IC50) in assay [1] of 0.93 µM.

Turning to `CC(C)=CCC/C(C)=C/CCC1=C[C@H](c2ccccc2)OC1=O`, the results for the 50% inhibitory concentration (IC50) in assay [2] and in assay [1] were 1.24 µM and 16.5 µM, respectively. Besides, the inhibition result in assay [3] was “Dose-dependent effect”.

On to `CC(C)=CCC/C(C)=C/CCC1=C[C@H](c2ccccc2[N+](=O)[O-])OC1=O`, for which the half-maximal inhibitory concentration (IC50) in assay [2] was determined as 0.26 µM; in assay [1] it was 18.9 µM. Also, the inhibition entry in assay [3] is “Dose-dependent effect”.

As for `CC(C)=CCC/C(C)=C/CCC1=C[C@H](c2ccc(C)cc2)OC1=O`, the IC50 worked out at 0.29 µM in assay [2], 18.1 µM in assay [1] and 0.23 µM in assay [4]. Besides, the inhibition entry in assay [3] was “Dose-dependent effect”.

On to `CC(C)=CCC/C(C)=C/CCC1=C[C@H](c2ccc([N+](=O)[O-])cc2)OC1=O`, for which the values for the IC50 in assay [2] and in assay [1] were 5.11 µM and 7.43 µM, respectively. In addition, the inhibition result in assay [3] is “Dose-dependent effect”.

With `CCc1ccc([C@H]2C=C(CC/C=C(\C)CCC=C(C)C)C(=O)O2)cc1`, the values for the IC50 in assay [2], in assay [1] and in assay [4] were 0.17 µM, 14.2 µM and 0.16 µM, respectively. Moreover, the inhibition entry in assay [3] was “Dose-dependent effect”.

With `CC(C)=CCC/C(C)=C/CCC1=C[C@H](c2cc(O)ccc2O)OC1=O`, the IC50 in assay [2] turned out to be 0.38 µM.

Take `C[C@H]1O[C@H](O[C@H]2[C@H](O)[C@@H](O)[C@@H](O[C@H]3[C@H](O)[C@@H](O)C(O)O[C@@H]3CO)O[C@@H]2CO)[C@H](O)[C@@H](O)[C@@H]1N[C@H]1C=C(CO)[C@@H](O)[C@H](O)[C@H]1O` (stereo partly drawn) [ACARBOSE]: the outcome in assay [5], in assay [6] and in assay [7] was inactive. The IC50 in assay [2] was 1.26 µM.

Regarding `CC(C)=CCC/C(C)=C/CCC1=C[C@H](c2ccc(C(C)C)cc2)OC1=O`, the IC50 in assay [2] worked out at 32.8 µM; in assay [1], 112 µM; in assay [4], 28.7 µM. The inhibition entry in assay [3] was “Dose-dependent effect”.

As to `COCOc1ccccc1[C@H]1C=C(CC/C=C(\C)CCC=C(C)C)C(=O)O1`, the concentration for half-maximal inhibition (IC50) turned out to be 19.3 µM in assay [2] and 8.9 µM in assay [1]. In assay [3], the inhibition result is “Dose-dependent effect”.

On to `COc1ccc(OC)c([C@H]2C=C(CC/C=C(\C)CCC=C(C)C)C(=O)O2)c1`, for which the IC50 came out at 12.1 µM in assay [2] and 13.2 µM in assay [1]. Besides, the inhibition entry in assay [3] is “Dose-dependent effect”.

Consider `CC(C)=CCC/C(C)=C/CCC1=C[C@H](c2ccccc2O)OC1=O`, for which the figures for the 50% inhibitory concentration (IC50) in assay [2] and in assay [1] were 2.27 µM and 6.76 µM, respectively. Further, the inhibition result in assay [3] is “Dose-dependent effect”.

With `COc1ccc([C@H]2C=C(CC/C=C(\C)CCC=C(C)C)C(=O)O2)cc1`, the IC50 amounted to 21.7 µM in assay [2] and 6.21 µM in assay [1]. Also, the inhibition result in assay [3] was “Dose-dependent effect”.

Consider `CC(C)=CCC/C(C)=C/CCC1=C[C@H](c2ccc3ccccc3c2)OC1=O`, for which the results for the IC50 in assay [2] and in assay [1] were 5.98 µM and 49.8 µM, respectively. Moreover, the inhibition entry in assay [3] was “Dose-dependent effect”.

In the case of `CC(C)=CCC/C(C)=C/CCC1=C[C@H](c2cc(F)c(F)c(F)c2)OC1=O`, the IC50 in assay [2] came to 2.04 µM; in assay [1] it was 38.2 µM. For the same compound, the inhibition result in assay [3] was “Dose-dependent effect”.

`CC(C)=CCC/C(C)=C/CCC1=C[C@H](c2cc(F)ccc2F)OC1=O`: the IC50 in assay [2] is 1.59 µM; in assay [1] it was 25.1 µM. For the same compound, in assay [3], the inhibition entry was “Dose-dependent effect”.
